The list is not random: actives were taken first. Their share in the collection is about 3%.
Lipid droplet: modulators of hepatic lipid droplet formation. AML12 mouse hepatocytes, oleate lipid droplets, BODIPY imaging. inhibition, % at 6.5 µM. hit rate 0.4% among 240,000. AID 1656;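 active = lipid droplet intensity inhibited by at least 50%, with more than 500 cells counted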
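Assay system: AML12 hepatocytes (mouse); Probe or stimulus: oleic acid at 100 µM to induce lipid droplet formation; Dosing: compound at 6.5 µM only; Schedule: compound with oleate, overnight; Detection: fluorescence imaging, 20x objective, two fields per well; Measure: % inhibition of lipid droplet signal.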
aDG glyco act: increases alpha dystroglycan glycosylation | hit rate 0.22% among 360,000 | activation, % at 10 µM | Pro5-aDG cells, alpha-DG glycosylation AlphaScreen (IIH6); 0% Pro5, 100% B10-LARGE cell signal | AID 624168;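 active = activation of at least 8% versus controls, or a plate z-score of at least 8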;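 also: Pro5 are CHO cells carrying HIG-tagged alpha-DG that lacks glycosylation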
GC-B act: GC-B (human) receptor activation. P20594. hit rate 0.11% among 370,000. HEK293-GC-B cells, CNP EC30, cGMP TR-FRET; 0% at EC30 CNP, 100% saturating CNP. activation, % at 10 µM. AID 1920062;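 active = activation at 10 µM reaching about 35% in either raw or pattern-adjusted values, limit read from the data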
NR3A LBD binder: NR3A (human) ligand-binding domain modulation | NR3A LBD differential scanning fluorimetry, Tm shift; 0% = protein alone, 100% = glycine-bound protein | Tm shift relative to glycine control, % at 25 µM | hit rate 2.5% among 340,000 | AID 1259313;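 active = melting temperature shift of at least 10% of the positive control shift, at one fixed dose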
GC-A act: GC-A (human) enzyme activation; HEK293 GC-A cells, cGMP TR-FRET, EC30 ANP; 0% at EC30 ANP, 100% saturating ANP; hit rate 0.14% among 370,000; P16066; activation, % at 10 µM; in the data active = activation above about 40%
Target sequence (P16066 whole entry, looked up): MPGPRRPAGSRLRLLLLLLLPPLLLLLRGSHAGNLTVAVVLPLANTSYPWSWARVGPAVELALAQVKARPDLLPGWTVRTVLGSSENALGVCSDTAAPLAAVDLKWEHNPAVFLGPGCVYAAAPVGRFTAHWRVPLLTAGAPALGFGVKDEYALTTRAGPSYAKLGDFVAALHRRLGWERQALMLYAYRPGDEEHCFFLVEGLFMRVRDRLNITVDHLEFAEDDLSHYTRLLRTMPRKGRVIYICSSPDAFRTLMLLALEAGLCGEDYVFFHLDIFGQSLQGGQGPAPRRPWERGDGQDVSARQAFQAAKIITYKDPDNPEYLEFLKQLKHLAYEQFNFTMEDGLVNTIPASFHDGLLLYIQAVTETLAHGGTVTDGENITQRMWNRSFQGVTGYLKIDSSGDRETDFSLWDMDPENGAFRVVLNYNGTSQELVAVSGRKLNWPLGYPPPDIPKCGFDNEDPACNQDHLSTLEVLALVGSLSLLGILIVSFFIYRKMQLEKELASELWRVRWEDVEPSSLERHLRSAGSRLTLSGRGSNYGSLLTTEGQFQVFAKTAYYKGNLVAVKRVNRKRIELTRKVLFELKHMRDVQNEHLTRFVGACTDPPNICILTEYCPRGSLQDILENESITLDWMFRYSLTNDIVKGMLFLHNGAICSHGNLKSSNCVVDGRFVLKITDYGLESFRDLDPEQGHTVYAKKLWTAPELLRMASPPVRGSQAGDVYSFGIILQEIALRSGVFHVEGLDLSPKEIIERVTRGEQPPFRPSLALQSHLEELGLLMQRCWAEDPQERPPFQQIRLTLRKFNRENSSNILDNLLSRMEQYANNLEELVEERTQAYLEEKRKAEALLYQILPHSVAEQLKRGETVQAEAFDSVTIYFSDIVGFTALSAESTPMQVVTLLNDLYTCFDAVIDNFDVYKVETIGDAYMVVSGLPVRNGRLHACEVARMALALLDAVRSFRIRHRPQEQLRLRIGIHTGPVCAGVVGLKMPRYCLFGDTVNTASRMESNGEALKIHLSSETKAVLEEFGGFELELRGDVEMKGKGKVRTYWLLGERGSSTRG
JMJD2C inh: blocks human GASC-1 demethylase activity | hit rate 0.069% among 330,000 | inhibition, % at 2.35 µM | GST-JMJD2C(1-420) H3K9me3 demethylation, DELFIA europium | Q9H3R0;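 active = more than half of a compound's replicate wells show inhibition beyond 50%, single wells judged on their own value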;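 also: signal counts dimethyl H3K9 product captured on neutravidin plate; 0% = median of DMSO wells and 100% = 0.3 times that DMSO median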
Starred values were filed as active, the others as inactive; / = no result shown.

SMILES | Lipid droplet | aDG glyco act | GC-B act | NR3A LBD binder | GC-A act | JMJD2C inh
CCC(=O)Nc1ccc(NC(=O)c2oc3ccccc3c2C)cc1 | 23.6 | 0.1 | 1.8 | 28.9* | -5.3 | -10.4
CN(C)C1(CNC(=O)c2cccc(S(=O)(=O)NCc3ccccc3)c2)CCCCC1 | / | 0.0 | -1.9 | 0.3 | -2.6 | -0.7
Cc1ccc(NS(=O)(=O)c2cc([N+](=O)[O-])ccc2NNC(=S)Nc2cccc(Cl)c2)c(C)c1 | -38.3 | -0.7 | / | -11.1 | / | 22.8
C=CCn1c(SCC(=O)Nc2ccc(CCCC)cc2)nnc1-c1ccc(Cl)cc1 | / | / | 2.9 | / | -0.6 | /
O=C(NCc1cccc(F)c1)C1CCN(S(=O)(=O)Cc2ccccc2)CC1 | / | 0.2 | -4.2 | 0.7 | -8.6 | 72.6*
Cc1cc(Br)cn2c(Cc3ccccc3)c(-c3ccco3)nc12 | / | -0.1 | 35.3* | / | 32.0 | /
CCOc1ccc(C(=O)/C=C/c2cn(CN3CCN(C)CC3)c3ccccc23)cc1 | / | -0.1 | -6.2 | 32.1* | 4.3 | -2.9
CC(C)CC(=O)NC(=S)Nc1ccccc1C(F)(F)F | -23.2 | -0.1 | 0.0 | -0.5 | -0.1 | 2.8
Cc1cccc(C(=O)Oc2ccccc2/C=N/Nc2ccc([N+](=O)[O-])cc2)c1 | -13.0 | 0.5 | 0.8 | 14.3* | 4.1 | 6.8
CCCCNS(=O)(=O)CC1NCc2cc(OC)ccc21 (stereo unspecified) | / | / | 4.6 | / | 2.4 | /
O=C(CSc1nnc(-c2cccnc2)n1-c1ccccc1)c1ccccc1Cl | / | / | -4.9 | / | -4.4 | /
COc1cccc(C(=O)Nc2ccc(NC(=O)C3CCCCC3)nc2)c1 | 6.7 | 0.1 | 0.0 | -5.2 | 0.5 | -3.7
O=C(Cc1cccc(NC(=O)C2CCN(S(=O)(=O)c3cccc([N+](=O)[O-])c3)CC2)c1)Nc1cccc(C(=O)N2CCCCC2)c1 | / | -0.1 | 6.8 | 11.4* | -0.8 | /
S=C(NCCCN1CCOCC1)Nc1ccc(Cl)cc1Cl | 3.1 | 0.2 | 1.4 | 0.1 | 0.2 | -4.5
Cc1cc(Cl)cc2sc(NC(=O)C3CC3)nc12 | -0.2 | 0.7 | -8.1 | 1.7 | 39.7 | -4.8
CC1(c2nnnn2Cc2ccccc2)CCCCC(=O)N1Cc1cccs1 (stereo unspecified) | / | / | -2.3 | / | 2.1 | /
O=C(N/N=C/c1cccc(Oc2ccccc2)c1)c1ccncc1 | 26.6 | 1.2 | -2.5 | 5.7 | -0.3 | -13.9
N#CCCn1cc(/C=C2\NC(=S)N(c3ccccc3)C2=O)c(-c2ccc(-c3ccccc3)cc2)n1 | / | 2.3 | -1.3 | 22.4* | -5.3 | -26.0
COc1nc(OC)nc(N2CCC(C(=O)N(C)Cc3ccco3)CC2)n1 | / | / | 0.0 | / | -2.7 | /
COc1cccc(/C=N/NC(=O)c2nnn(-c3nonc3N)c2C(C)C)c1 | 0.2 | -0.1 | -6.8 | 25.5* | -1.3 | -8.7
CNc1c(NS(=O)(=O)c2ccc(OC)c(Cl)c2)c(=O)oc2ccccc12 | -0.7 | 0.0 | -2.9 | 16.3* | -2.7 | -6.4
Cc1c(C)n(Cc2ccc(-c3ccccc3C(=O)O)cc2)c2ccc(C(=O)N[C@@H](C)c3ccc([N+](=O)[O-])cc3)cc12 | / | / | 2.7 | / | -13.4 | /
Cc1cccc(S(=O)(=O)c2c(N)n(-c3ccccc3)c3nc4ccccc4nc23)c1 | -0.5 | 0.3 | -10.7 | 11.5* | -18.3 | 0.3
Oc1ccc(C[C@H]2CN([C@@H](Cc3ccccc3)CN3CCCC3CN3C(=S)NC[C@@H]3Cc3ccccc3)C(=S)N2CC2CCCCC2)cc1 (stereo partly specified) | / | 0.2 | 7.9 | / | -0.6 | /
COC(=O)[C@]12C[C@H](CC(=O)NCCc3ccccc3OC)C(=O)N(Cc3cccc4ccccc34)C1=C[C@H](C(C)(C)C)O[C@@H]2C | / | / | -5.3 | / | -6.9 | /
SMILES | Lipid droplet | aDG glyco act | GC-B act | NR3A LBD binder | GC-A act | JMJD2C inh
CC1(C(=O)NCc2ccc(F)c(F)c2)Cc2c(-c3ccccc3)ccnc2O1 (stereo unspecified) | / | 0.3 | / | / | / | /
CCn1c2ccccc2c2cc(NC(=O)COC(=O)c3cc(S(N)(=O)=O)c(Cl)cc3Cl)ccc21 | 2.9 | 0.1 | -0.3 | 13.8* | -2.1 | -3.8
Cc1[nH][nH]c(=O)c1C(c1ccccc1[N+](=O)[O-])C(C#N)C#N (stereo unspecified) | -1.0 | -0.1 | -4.2 | -0.5 | 6.5 | 9.2
Nc1c2c(nc3sc4c(c13)CCCC4)-c1ccccc1CC2 | 30.4 | 0.4 | -4.4 | 22.5* | -8.0 | -0.4
COc1ccccc1NC(=O)c1ccc(NC(=O)COC(=O)C2(C)CC2(Cl)Cl)cc1 (stereo unspecified) | -2.6 | -0.2 | 3.4 | 25.3* | 2.1 | -1.3
c1ccc(-c2nc(-c3ccco3)cs2)nc1 | / | 0.1 | 7.5 | 1.9 | 2.1 | 55.8*
CCOC(=O)c1csc(NC(=O)C2CCCN(S(=O)(=O)c3cc(OC)ccc3OC)C2)n1 (stereo unspecified) | / | / | 5.1 | / | 3.2 | /
Nc1nonc1-n1nnc(C(=O)N/N=C/c2cccc(O)c2)c1CN1CCCC1 | -14.8 | -0.2 | 4.5 | 11.9* | -0.8 | 12.1
O=C(/C=C/c1cccc([N+](=O)[O-])c1)Nc1cccc(NC(=O)c2cccs2)c1 | -36.6 | -0.4 | 11.5 | 10.7* | 15.4 | -0.9
CCNC(=S)N(Cc1cccs1)Cc1cc2cc(OCC)ccc2[nH]c1=O | -4.7 | 0.2 | -0.7 | -9.2 | 2.4 | 15.3
CC(C)=CC(=O)Nc1ccc(OCc2ccccc2)cc1 | / | 1.4 | 5.9 | 28.4* | 6.4 | 6.0
Cc1ccc(NC(=O)c2cc(S(=O)(=O)NCC3CCCO3)ccc2F)cc1 (stereo unspecified) | / | -0.1 | 4.1 | / | 1.9 | /
CCC(C)C(Nc1ccc(C(=O)OC)cc1[N+](=O)[O-])C(=O)OC (stereo unspecified) | -16.6 | -0.2 | -1.6 | 11.9* | 4.0 | 0.6
COc1ccc(C(=O)Nc2ccc3c(c2)Cc2ccccc2-3)cc1 | / | 0.7 | -10.8 | 17.0* | -8.1 | 10.3
COc1ccccc1OC(C)C(=O)O (stereo unspecified) | / | -0.1 | 3.6 | 12.7* | 4.7 | 7.3
Cc1ccc2oc(-c3cccc(NC(=O)/C=C/c4cccc([N+](=O)[O-])c4)c3C)nc2c1 | -0.3 | 0.5 | 0.4 | 16.9* | 5.3 | 20.4
Cc1cc(S(=O)(=O)N2CCC3(CC2)OCCO3)c(C)cc1Cl | -6.8 | 0.3 | 1.0 | 2.2 | -1.6 | -14.7
CC(C)(C)NC(=O)C(c1ccc(-c2ccccc2)cc1)N(C[C@H]1CC[C@@H]([C@@H]2CC[C@H](CO)O2)O1)C(=O)c1ccc(-c2ccccc2)cc1 (stereo partly specified) | / | 0.4 | / | 29.9* | / | /
COc1cc2ncc(S(=O)(=O)c3ccccc3)c(N3CCCC(C)C3)c2cc1OC (stereo unspecified) | -14.9 | 0.6 | 3.0 | 14.8* | -1.2 | 5.8

Screening data: PubChem, several laboratories
